Assay outcomes as filed in PubChem.
A selection: hits, their analogues and other compounds. The true share with any hit is near 1.9%.
Hck-Nef inh = human Hck-Nef kinase inhibition. hit rate 0.68% among 220,000. P08631. inhibition, % at 20 µM. Recombinant Hck-YEEI plus Nef, Z-Lyte FRET kinase assay;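 active = Hck-Nef kinase inhibition above about 50%, limit read from the data; inactive = inhibition below that limit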;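 note: 0% = DMSO with Hck plus Nef and 100% = Hck alone without Nef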
RanGTP-Imp inh = disruptors of Ran-importin-beta complex formation – biochemical, FRET, CFP-Ran, YFP-importin-beta, homogeneous, primary screen; inhibition, % (test concentration not listed); hit rate 1.1% among 300,000; cell-free CFP-Ran/YFP-importin-beta FRET ratio;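 active = more than half of the replicate wells show a fall in the fluorescence ratio signal beyond about 16%, limit read from the data, passing the limit was not always enough; inconclusive = exactly half of the replicate wells pass the set limit; inactive = fewer than half of replicates pass the limit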;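 note: 0% = DMSO wells and 100% = Ran loaded with GDP instead of GTP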
Runt-CBFb FRET = blocks binding of human RUNX1 Runt domain to CBFb; Q01196+Q13951; Cerulean-Runt/Venus-CBFb FRET ratio 530/480, 1 h; inhibition, % at 20 µM; hit rate 0.46% among 220,000;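 active = inhibition over about 50% at 20 µM in the single-dose screen, limit read from the data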;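 note: 0% = DMSO wells and 100% = excess unlabeled CBFb competitor control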
Target sequence (Q01196 whole entry, looked up, the tested form may be a part): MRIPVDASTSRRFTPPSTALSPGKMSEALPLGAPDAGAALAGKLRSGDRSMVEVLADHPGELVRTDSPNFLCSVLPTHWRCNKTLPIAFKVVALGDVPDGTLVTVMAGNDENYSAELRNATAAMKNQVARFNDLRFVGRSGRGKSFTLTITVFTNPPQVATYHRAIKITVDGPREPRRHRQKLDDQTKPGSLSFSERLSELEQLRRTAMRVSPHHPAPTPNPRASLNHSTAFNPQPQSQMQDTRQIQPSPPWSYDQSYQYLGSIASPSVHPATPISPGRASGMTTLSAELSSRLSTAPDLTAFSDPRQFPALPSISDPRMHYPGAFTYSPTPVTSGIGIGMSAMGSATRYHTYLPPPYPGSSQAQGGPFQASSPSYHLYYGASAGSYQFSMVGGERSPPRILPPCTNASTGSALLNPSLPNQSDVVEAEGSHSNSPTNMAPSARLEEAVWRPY
Target sequence (Q13951 whole entry, looked up, the tested form may be a part): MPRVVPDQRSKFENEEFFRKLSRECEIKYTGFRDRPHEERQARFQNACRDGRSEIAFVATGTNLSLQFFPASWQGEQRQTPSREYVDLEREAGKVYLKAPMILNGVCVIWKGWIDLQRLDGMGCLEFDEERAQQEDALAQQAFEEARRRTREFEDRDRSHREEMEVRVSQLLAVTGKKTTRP
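System: Cerulean-labeled Runt domain protein | Quantity: 100 nM of each labeled protein | Schedule: 1 h compound exposure, room temperature | Detection: Fluorescence energy transfer, 422 nm excitation, 530/480 nm emission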
Runt-SMMHC FRET = inhibitors of human RUNX1 Runt domain binding to CBFb-SMMHC; inhibition, % at 20 µM; hit rate 0.74% among 220,000; AID 1434; Q01196+Q13951; Cerulean-Runt/Venus-CBFb-SMMHC FRET ratio 530/480, 1 h;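 active = mean inhibition across duplicate retests at 20 µM reaching about 50%, limit read from the data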;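 note: 0% = DMSO wells and 100% = wells with excess untagged CBFb-SMMHC; inhibitors lower the FRET ratio by blocking Runt binding to CBFb-SMMHC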
Hck Nef conf = Hck-Nef kinase inhibition, confirmation. shares compounds with Hck-Nef inh. Recombinant Hck-YEEI:Nef, Z-Lyte FRET kinase assay. calls only at 10 µM. hit rate 28% among 1,300;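 active = average inhibition of at least 50%, with Z-scores no higher than 3 in both the phospho-tyrosine peptide and fluorescence counterscreens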
An asterisk follows results filed as active; i = inactive; ? = inconclusive; / = not tested or not shown; + = active, no number.

SMILES	Hck-Nef inh	RanGTP-Imp inh	Runt-CBFb FRET	Runt-SMMHC FRET	Hck Nef conf
CCn1c(SCC(=O)Nc2ccc(-c3nc4ccc(C)cc4s3)cc2)nnc1-c1ccccc1	62*	1	-1	12	+
Nc1[nH]nc2ncc3cc4ccccc4nc3c12	67*	-4	-2	-14	/
Cc1ccc(OCC(=O)Nc2ccc(-c3nc4ncccc4o3)cc2)c(C)c1	106*	0	0	-3	i
COC(=O)c1sc2ncccc2c1OCc1c(Cl)cccc1Cl	55*	?	0	-1	i
O=C(O)C(=O)/C(=C\c1ccc([N+](=O)[O-])cc1)c1ccc2ccccc2n1	-5	9	15	25	/
CC(C)(C)c1ccc(SCCc2ccccn2)cc1	-4	1	-5	-4	/
Cc1cccn2c(=O)c(C(=O)NC3CCCCC3)c(O)nc12	/	0	/	/	/
CC1=NNC(=O)/C1=C\c1cn(-c2ccccc2)nc1-c1ccc(Cl)cc1	60*	0	-4	-12	+
CCOc1ccccc1NC(=O)CSc1nnc(CNC(=O)c2cccs2)o1	/	5	/	/	/
CC1=NNC(=O)/C1=C\c1cn(-c2ccccc2)nc1-c1ccccc1	181*	/	0	-14	+
O=C(NC(=S)Nc1ccc(-c2nc3ncccc3o2)cc1)c1ccccc1F	52*	0	0	-4	i
Cc1ccc(/C=N/Nc2ccnc3cc(Cl)ccc23)c(C)c1	8	-5	-19	-21	/
Cc1ccc(C(=O)Nc2cccc(C(F)(F)F)c2)cc1Nc1ncnc2nc[nH]c12	55*	0	-1	3	i
CC(=O)Nc1ccc2c3c(cccc13)C(=O)N(c1ccccc1)C2=O	8	73*	21	87*	/
COc1ccc2nc(NC(=O)C3CC(=O)N(c4ccccc4)C3)sc2c1 (stereo unspecified)	/	3	/	/	/
O=C(Nc1ccc2c(c1)OCO2)C1CCN(C(=O)c2ccc([N+](=O)[O-])cc2)CC1	25	-2	0	-2	/
CC(C)(C)C(=O)O/N=C(\N)Cc1ccc(-c2csnn2)cc1	-3	0	1	-2	/
Cc1ccc(C2=NN(C(=O)CSc3nc4ncc(Cl)cc4[nH]3)C(c3ccco3)C2)cc1 (stereo unspecified)	77*	0	18	26	i
O=c1cc(-c2ccccc2)nc2c(-c3ccccc3)c(C(F)(F)F)[nH]n12	57*	2	2	2	i
COCCCn1c(C(=O)N2CCOCC2)cc2c(=O)n3ccccc3nc21	/	0	/	/	/
CCC(=O)OC1(C)C(=O)C=C2C=C(c3ccsc3)OC=C2C1=O (stereo unspecified)	65*	3	4	-19	+
C/C(=N\Nc1ccc(S(N)(=O)=O)cc1[N+](=O)[O-])c1ccc2c(c1)OCO2	65*	-2	-1	-2	+
O=C1CSC(=S)N1/N=C/c1ccc(Cl)c([N+](=O)[O-])c1	80*	7	12	-6	+
O=C(N/N=C/c1c(O)n(-c2ccc(Cl)cn2)c(=O)c2ccccc12)C1CC1	0	2	-14	-65	/
CCOC(=O)N1CCC(N2CCN(C3CCCC3)C(CCO)C2)CC1 (stereo unspecified)	5	-5	0	2	/
SMILES	Hck-Nef inh	RanGTP-Imp inh	Runt-CBFb FRET	Runt-SMMHC FRET	Hck Nef conf
O=C(N/N=C/c1coc2ccccc2c1=O)c1ccccc1	87*	1	1	-2	i
Cc1cc(=O)oc2cc(OCC(=O)NC3CCCCC3)ccc12	/	4	/	/	/
CC(C)Cn1nc(NS(=O)(=O)c2ccccc2)c2cc3ccccc3nc21	5	0	-10	-14	/
COCCNC(=O)C(c1ccc(C)cc1)N(C(=O)CCC(=O)Nc1ccccn1)c1ccccc1C (stereo unspecified)	/	7	/	/	/
Oc1c(C=NCc2ccncc2)sc2ccccc12	6	13	42	66*	/
Cc1ccc(Cl)cc1NC(=S)N(CCN(C)C)C(C)c1ccccn1 (stereo unspecified)	4	3	2	3	/
CCOC(=O)c1ccc(NC(=S)NC(=O)COc2ccccc2)cc1	2	-4	-4	-3	/
Cc1ccc(-c2nc(N/N=C/c3ccccc3[N+](=O)[O-])c3ccccc3n2)cc1	56*	-1	-1	3	i
COc1cc2ncnc(NCc3ccccc3)c2cc1OC	19	0	1	-18	/
